Experimental data from different studies.
Target: Mitogen-activated protein kinase kinase kinase 9 (MAP3K9, Homo sapiens, UniProt P80192)

Cc1ccc(NC(=O)c2ccnc(C(F)(F)F)c2)cc1-c1cc(OCCO)nc(N2CCOCC2)c1 — remaining binding (binding; 1 µM): 100%
CO[C@@H]1[C@H](N(C)C(=O)c2ccccc2)C[C@H]2O[C@]1(C)n1c3ccccc3c3c4c(c5c6ccccc6n2c5c31)C(=O)NC4 — inhibition (enzyme activity; inhibitor; 1 µM): 90%
CN1CCN(C(=O)c2ccc(NC(=O)Nc3ccc(N(C)c4ccnc(Nc5ccc(CS(C)(=O)=O)cc5)n4)cc3)cc2)CC1 — remaining binding (binding; 1 µM): 86%
COc1ccc2oc(-c3ccc4nc(N)oc4c3)c/c(=N\c3ccccc3NC(=O)CCN)c2c1 — remaining binding (binding; 1 µM): 83%
C#Cc1cnc(Nc2ccnc(CO)c2)nc1Nc1ccccc1S(C)(=O)=NC#N (stereo not drawn) — remaining signal (cell-free assay; 1 µM): 26%
CCCCC(=O)Nc1ccc(-c2ccc3ncn(CCC)c(=O)c3c2)cn1 — remaining binding (binding; competition with immobilised ligand; 0.5 µM): 83%
C#Cc1cc(-c2cc(Nc3nc(N[C@@H](C)c4ccc(F)cn4)ncc3Cl)n[nH]2)ccc1C=O — inhibition (enzyme activity; inhibitor; 0.2 µM): 59.8%
C=CC(=O)N1CCC[C@@H](n2nc(-c3ccc(Oc4ccccc4)cc3)c3c(N)ncnc32)C1 — inhibition (enzyme activity; inhibitor; 1 µM): 4%
N#Cc1ccc(NC(=O)Nc2ccccc2)cc1 — remaining binding (cell-free assay; competition with immobilised ligand; 25 µM): 100%
